Data set [1] can be described thus: melting temperature; fluorescence melt of hairpins on a sequencing array, two-state fit, raised by 9.35 °C to match UV melts. To be noted: sodium 0.088 M. Summed up:
(§1)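 Melting temperature and folding enthalpy were obtained by bootstrapped two-state fitting. Fits used Cy3 fluorescence of library hairpins with annealed Cy3 and quencher oligos on a sequenced MiSeq flow cell, imaged in 50 mM Na-HEPES pH 8.0, 25 mM NaCl in 2.5 °C steps up to 60 °C and normalised to pre-quench Cy3 and control constructs. Four replicates were combined by inverse-variance weighting, and fitted temperatures were raised by 9.35 °C to match UV melts.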

Data set [2] can be described thus: folding enthalpy; higher = less favourable; fluorescence melt of hairpins on a sequencing array, two-state fit. Particulars: sodium 0.088 M. Summed up: as §1

Regarding GCCTCCGAAAGGAAAGGC ((((((....)))..))), the Tm in data set [1] is 53 °C. Besides, the folding enthalpy in data set [2] was -29.6 kcal/mol.

Turning to GCCTCCGAAAGGAGCGGC ((((((....)))..))), the Tm in data set [1] is 52.3 °C. For the same sequence, the folding enthalpy in data set [2] was -15.6 kcal/mol.

For GCCTCCGGAAACAGAGGC (((((.(....).))))), in data set [1], the Tm is 48.7 °C. Moreover, in data set [2], the folding enthalpy was -36.5 kcal/mol.

For the sequence GCCTCGACGAAAGTCGGC (((..(((....)))))), in data set [1], the Tm was 52.1 °C. Also, the folding enthalpy in data set [2] is -6.95 kcal/mol.

With GCCTCGCGAAAGCGGAGC ((..(((....)))..)), the Tm in data set [1] came out at 50.9 °C. Also, the folding enthalpy in data set [2] was -13.7 kcal/mol.

Take GCCTCGCGAAAGCGGGC (((.(((....)))))): the Tm in data set [1] was determined as 67.7 °C. Moreover, the folding enthalpy in data set [2] was -16.4 kcal/mol.

Consider GCCTCGCGAAAGCGTCGC ((..(((....)))..)), for which the Tm in data set [1] was 43.1 °C. Further, the folding enthalpy in data set [2] is -12.2 kcal/mol.

GCCTCTCGAAAGAGTGGC (((.(((....))).))): the Tm in data set [1] was 57.4 °C. In addition, the folding enthalpy in data set [2] is -41.8 kcal/mol.

For GCCTCTGCGAAAGCAGGC (((..(((....)))))), the Tm in data set [1] worked out at 50 °C. Further, the folding enthalpy in data set [2] was -8.17 kcal/mol.

GCCTCTGGAAACAAAGGC ((((.((....)).)))): the Tm in data set [1] came to 36.1 °C. The folding enthalpy in data set [2] was -26.1 kcal/mol.

For the sequence GCCTCTGGAAACAGAGAC (.(((((....))))).), the Tm in data set [1] came to 40.1 °C. For the same sequence, the folding enthalpy in data set [2] was -18.7 kcal/mol.

With GCCTGACGAAAGTCTGGC (((.(((....))).))), in data set [1], the Tm worked out at 67.5 °C. In addition, the folding enthalpy in data set [2] was -37.2 kcal/mol.

As to GCCTGAGCGAAAGCTGGC (((..(((....)))))), the Tm in data set [1] turned out to be 52.6 °C. Moreover, the folding enthalpy in data set [2] is -25.7 kcal/mol.

Take GCCTGAGGAAACCCAGGC (((((.(....).))))): the Tm in data set [1] came out at 53.2 °C. In data set [2], the folding enthalpy is -36.5 kcal/mol.

As to GCCTGCACGAAAGTGGGC (((..(((....)))))), in data set [1], the Tm came out at 47.3 °C. The folding enthalpy in data set [2] is -20.3 kcal/mol.

With GCCTGCGAAAGCACGGGC ((((((....)))..))), the Tm in data set [1] stood at 53 °C. The folding enthalpy in data set [2] was -22.4 kcal/mol.

As to GCCTGCGAAAGCACTGGC ((((((....)))..))), the Tm in data set [1] was determined as 49.9 °C. For the same sequence, the folding enthalpy in data set [2] was -20 kcal/mol.

As to GCCTGCGAAAGCAGAGGC ((((((....)))..))), in data set [1], the Tm is 60.1 °C. For the same sequence, the folding enthalpy in data set [2] was -17.6 kcal/mol.

With GCCTGCGAAAGCAGCGGC ((((((....)))..))), the Tm in data set [1] worked out at 61.6 °C. Further, in data set [2], the folding enthalpy was -14 kcal/mol.

In the case of GCCTGCGAAAGCATGGC ((((((....))).))), the Tm in data set [1] came to 65.8 °C. In addition, the folding enthalpy in data set [2] was -30.8 kcal/mol.

With GCCTGCGAAAGCATGGGC ((((((....)))..))), in data set [1], the Tm was determined as 56.7 °C. Further, the folding enthalpy in data set [2] is -21.4 kcal/mol.

With GCCTGCGCGAAAGCGGGC (((..(((....)))))), the Tm in data set [1] was 55.5 °C. Moreover, the folding enthalpy in data set [2] was -15.4 kcal/mol.

Consider GCCTGGCCGAAAGGCGGC (((..(((....)))))), for which, in data set [1], the Tm turned out to be 65.3 °C. The folding enthalpy in data set [2] is -18.4 kcal/mol.

In the case of GCCTGGCGAAAGCCACGC ((.((((....)))).)), the Tm in data set [1] was 49 °C. Also, in data set [2], the folding enthalpy is -16.9 kcal/mol.

Regarding GCCTGGCGAAAGCGACGC ((.(.((....)).).)), in data set [1], the Tm worked out at 36 °C. The folding enthalpy in data set [2] was -6.72 kcal/mol.

With GCCTGGCGAAAGCTAAGC ((.(.((....)).).)), in data set [1], the Tm was 36.2 °C. Besides, in data set [2], the folding enthalpy was -10.2 kcal/mol.

In the case of GCCTGGCGAAAGCTACGC ((.(.((....)).).)), in data set [1], the Tm came out at 37.8 °C. Also, in data set [2], the folding enthalpy is -6.66 kcal/mol.

Turning to GCCTGTGGAAACACAGAC (.(((((....))))).), in data set [1], the Tm was found to be 42.6 °C. Besides, the folding enthalpy in data set [2] is -15.8 kcal/mol.

Turning to GCCTTACGAAAGTATGGC (((.(((....))).))), the Tm in data set [1] was 55.6 °C. Also, the folding enthalpy in data set [2] was -41 kcal/mol.

For the sequence GCCTTAGAAATAAGGC ((((((....)))))), in data set [1], the Tm came out at 52.9 °C. The folding enthalpy in data set [2] is -30.2 kcal/mol.

Consider GCCTTCCGAAAGGATGGC (((.(((....))).))), for which the Tm in data set [1] amounted to 62 °C. In data set [2], the folding enthalpy was -42.1 kcal/mol.

Take GCCTTCGAAAGAATGGGC ((((((....)))..))): in data set [1], the Tm amounted to 42.5 °C. Also, the folding enthalpy in data set [2] was -28.1 kcal/mol.

With GCCTTCGAAAGAATTGGC ((((((....)))..))), the Tm in data set [1] is 37 °C. Also, the folding enthalpy in data set [2] is -22.9 kcal/mol.

On to GCCTTCGCGAAAGCGGGC (((..(((....)))))), for which the Tm in data set [1] came to 55.1 °C. The folding enthalpy in data set [2] is -12.2 kcal/mol.

For the sequence GCCTTCGGAAACGAAGAC (.(((((....))))).), the Tm in data set [1] turned out to be 43.3 °C. In data set [2], the folding enthalpy was -18.4 kcal/mol.

Turning to GCCTTGCGAAAGCACCGC ((..(((....)))..)), the Tm in data set [1] worked out at 42.6 °C. For the same sequence, in data set [2], the folding enthalpy is -10.6 kcal/mol.

As for GCCTTGCGAAAGCAGTGC ((..(((....)))..)), the Tm in data set [1] is 45.1 °C. In addition, in data set [2], the folding enthalpy was -11.6 kcal/mol.

For the origin of these results see the array DNA melting data of Ke et al. (doi:10.1101/2024.01.08.574731).
